Assays:
[1] = Cytotoxicity against African green monkey Vero E6 cells assessed as cell viability incubated for 5 days by neutral red uptake based microplate reader method; type: toxicity, Vero C1008; conditions: chlorocebus sabaeus, time 5 day
Summary of the method: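 Vero E6 cells seeded and grown for 24 h, then washed. Serial compound dilutions added in serum-free medium for 5 days at 37 °C. Neutral red (40 μg/mL) taken up for 2–4 h, with absorbance read at 540 nm. CC50 from variable-slope dose-response fit.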

SARS-CoV-2 = test: Antiviral activity against SARS-Cov-2 USA-WA1/2020 isolate infected in African green monkey Vero E6 cells measured after 48 hrs of postinfection by immunofluorescence assay; type: functional, organism-based; conditions: Severe acute respiratory syndrome coronavirus 2, USA-WA1/2020, Vero C1008, 48 h
[2] = molecular target: T1, Replicase polyprotein 1ab (Severe acute respiratory syndrome coronavirus 2, UniProt P0DTD1); test: Non-covalent inhibition of SARS-Cov-2 -Mpro incubated for 30 mins using FRET substrate measured for 1 hr by FRET-based enzymatic assay
[3] = Selectivity Index, ratio of CC50 for african green monkey vero E6 cells to EC50 for antiviral activity against SARS-Cov-2 USA-WA1/2020 isolate infected in African green monkey Vero E6 cells; type: toxicity, Vero C1008; conditions: read-out: Ratio CC50/EC50
[4] = Non-covalent inhibition of SARS-Cov -Mpro incubated for 30 mins using FRET substrate measured for 1 hr by FRET-based enzymatic assay; parameters: species or system Severe acute respiratory syndrome-related coronavirus
[5] = molecular target: T2, Calpain-1 catalytic subunit (Homo sapiens, UniProt P07384); test: Non-covalent inhibition of Calpain 1 (unknown origin) incubated for 1 hr by FRET-based enzymatic assay
T2 sequence (P07384 whole entry): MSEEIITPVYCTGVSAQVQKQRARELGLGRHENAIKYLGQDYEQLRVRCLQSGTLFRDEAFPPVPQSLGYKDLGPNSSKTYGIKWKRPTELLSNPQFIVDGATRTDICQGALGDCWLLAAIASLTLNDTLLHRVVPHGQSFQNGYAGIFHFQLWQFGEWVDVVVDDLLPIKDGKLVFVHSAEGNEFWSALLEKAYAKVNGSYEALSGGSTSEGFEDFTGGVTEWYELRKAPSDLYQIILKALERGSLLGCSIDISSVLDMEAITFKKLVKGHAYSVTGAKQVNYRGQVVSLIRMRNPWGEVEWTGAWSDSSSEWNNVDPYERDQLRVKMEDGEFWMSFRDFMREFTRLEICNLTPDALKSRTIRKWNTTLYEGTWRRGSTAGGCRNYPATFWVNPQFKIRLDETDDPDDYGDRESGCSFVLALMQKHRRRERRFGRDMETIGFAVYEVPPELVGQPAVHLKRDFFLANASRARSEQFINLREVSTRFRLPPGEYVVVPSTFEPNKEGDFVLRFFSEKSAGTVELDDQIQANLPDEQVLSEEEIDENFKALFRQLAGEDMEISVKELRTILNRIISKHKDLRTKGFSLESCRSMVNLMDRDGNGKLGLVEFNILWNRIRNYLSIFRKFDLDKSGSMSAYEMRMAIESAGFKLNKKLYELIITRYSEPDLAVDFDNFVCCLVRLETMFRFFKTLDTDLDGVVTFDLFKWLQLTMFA
Summary of the method: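 Calpain 1 in 50 mM HEPES, 50 mM NaCl, 10 mM DTT, 5 mM CaCl2, pH 7.5. Reaction started with N-succinyl-Leu-Leu-Val-Tyr-AMC (4 mM stock).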

[6] = molecular target: T1, Replicase polyprotein 1ab; test: Stabilization in SARS-CoV-2 MPro assessed as binding constant incubated for 30 mins in presence of DTT by thermal shift binding assay
Summary of the method: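 3 μM SARS-CoV-2 Mpro in Mpro reaction buffer with 4 mM DTT, incubated with varying compound concentrations for 30 min at 30 °C. SYPRO orange added and melt run from 20 to 90 °C at 0.05 °C/s. Tm plotted against concentration and fitted to one-site binding to give apparent Kd.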

Procathepsin L = Procathepsin L (Homo sapiens, UniProt P07711); test: Non-covalent inhibition of Cathepsin L (unknown origin) incubated for 30 mins using FRET substrate measured for 1 hr by FRET-based enzymatic assay
Summary of the method: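 Cathepsin L activated for 30 min at 30 °C in 20 mM sodium acetate, 1 mM EDTA, 5 mM DTT, pH 5.5. 300 pM enzyme preincubated with compound for 30 min at 30 °C.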

[7] = molecular target: T1, Replicase polyprotein 1ab; test: Non-covalent inhibition of SARS-Cov-2 PLpro incubated for 30 mins using FRET substrate measured for 1 hr by FRET-based enzymatic assay

Sequence of Procathepsin L (P07711 whole entry): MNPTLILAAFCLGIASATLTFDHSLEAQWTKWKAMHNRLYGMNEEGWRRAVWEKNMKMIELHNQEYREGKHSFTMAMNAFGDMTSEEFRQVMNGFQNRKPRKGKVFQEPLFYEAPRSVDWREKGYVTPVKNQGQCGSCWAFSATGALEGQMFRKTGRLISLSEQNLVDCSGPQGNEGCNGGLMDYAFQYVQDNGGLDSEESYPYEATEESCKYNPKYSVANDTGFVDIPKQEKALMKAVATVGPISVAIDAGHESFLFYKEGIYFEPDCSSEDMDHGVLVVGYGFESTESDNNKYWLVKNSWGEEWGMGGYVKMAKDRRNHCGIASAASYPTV

SMILES	CC50 at 120 h [1]	EC50 (SARS-CoV-2)	IC50 [2]	further results
C[C@H](NC(=O)C(c1cccnc1)N(C(=O)c1ccco1)c1ccc(-c2ccccc2)cc1)c1ccccc1 (stereo partly drawn)	> 200 µM	1.61 µM	0.66 µM	–
C[C@H](NC(=O)C(c1cccnc1)N(C(=O)c1ccco1)c1ccc(-n2cccc2)cc1)c1ccccc1 (stereo partly drawn)	> 200 µM	1.73 µM	–	selectivity ratio [3]: > 116
Cc1cccc(C)c1NC(=O)C(c1cccnc1)N(C(=O)c1ccco1)c1ccc(C(C)(C)C)cc1 (stereo not drawn)	–	–	> 20 µM	–
C[C@H](NC(=O)C(c1cccnc1)N(C(=O)c1cnco1)c1ccc(-c2ccccc2)cc1)c1ccccc1 (stereo partly drawn)	67 µM	–	–	–
C[C@H](NC(=O)[C@H](c1cccnc1)N(C(=O)c1ccco1)c1ccc(-c2ccccc2)cc1)c1ccccc1	–	–	> 20 µM	–
CC(C)(C)c1ccc(N(C(=O)c2ccco2)C(C(=O)NC2CCCC2)c2cccnc2)cc1 (stereo not drawn)	101 µM	–	–	–
CC(C)(C)c1ccc(N(C(=O)c2ccco2)C(C(=O)NC2CC2)c2cccnc2)cc1 (stereo not drawn)	52.8 µM	–	–	–
CC(C)(C)CC(C)(C)NC(=O)C(c1cccnc1)N(C(=O)c1ccco1)c1ccc(-c2ccccc2)cc1 (stereo not drawn)	148 µM	–	2.14 µM	–
C[C@H](NC(=O)C(c1cccnc1)N(C(=O)c1ccno1)c1ccc(-c2ccccc2)cc1)c1ccccc1 (stereo partly drawn)	> 200 µM	–	–	–
C[C@H](NC(=O)C(c1cccnc1)N(C(=O)c1ccco1)c1ccc([Si](C)(C)C)cc1)c1ccccc1 (stereo partly drawn)	19.4 µM	–	–	–
C[C@H](NC(=O)C(c1cnccn1)N(C(=O)c1c[nH]cn1)c1ccc(-c2ccccc2)cc1)c1ccccc1 (stereo partly drawn)	148 µM	4.54 µM	–	selectivity ratio [3]: 32.6
O=C(NCC(c1ccccc1)c1ccccc1)C(c1cccnc1)N(C(=O)c1ccco1)c1ccc(-c2ccccc2)cc1 (stereo not drawn)	> 200 µM	–	–	–
C[C@H](NC(=O)[C@@H](c1cccnc1)N(C(=O)c1ccco1)c1ccc(-c2ccccc2)cc1)c1ccccc1	> 100 µM	–	0.2 µM	IC50 [4]: 0.27 µM; IC50 [5]: 6 µM; Kd [6]: 9.43 µM; IC50 (Procathepsin L): 10.5 µM; IC50 [7]: > 60 µM
CC(C)(C)CC(C)(C)NC(=O)C(c1cccnc1)N(C(=O)c1ccco1)c1ccc(C(C)(C)C)cc1 (stereo not drawn)	–	–	> 20 µM	–
C[C@H](NC(=O)C(c1cnccn1)N(C(=O)c1ccco1)c1ccc(-c2ccccc2)cc1)c1ccccc1 (stereo partly drawn)	> 200 µM	0.82 µM	–	selectivity ratio [3]: > 244
C[C@H](NC(=O)C(c1cccnc1)N(C(=O)c1c[nH]cn1)c1ccc(-c2ccccc2)cc1)c1ccccc1 (stereo partly drawn)	129 µM	13.1 µM	–	selectivity ratio [3]: 9.9

— ChEMBL document CHEMBL5154635, “Expedited Approach toward the Rational Design of Noncovalent SARS-CoV-2 Main Protease Inhibitors” (J Med Chem, 2022)
